In ChEMBL document CHEMBL4765405, “Design, synthesis and biological activities of novel pleuromutilin derivatives with a substituted triazole moiety as potent antibacterial agents” (Eur J Med Chem, 2020):
Converted amounts (≈) assume the structure as drawn. The source made the active and inactive calls. No cut-off for these calls is given here.

How the values were obtained:
Staphylococcus aureus [1] = experiment: Bactericidal activity against methicillin-resistant Staphylococcus aureus ATCC 43300 preincubated 16 to 20 hrs followed by subculturing and measured after over night; assay type: functional
In short: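 MBC determined by the CLSI broth microdilution method against MRSA ATCC 43300, with ATCC 43300 also serving as the QC strain. Pleuromutilin and tiamulin were reference drugs.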

Staphylococcus aureus [2] = experiment: Antibacterial activity against Staphylococcus aureus ATCC 29213 after 24 hrs by CLSI based broth micro dilution method; assay type: functional
In short: (§1)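 Broth microdilution run per CLSI. MRSA ATCC 43300 served as the QC strain, with the CLSI QC range as reference. S. aureus AD3 and 144 are clinical isolates from Guangdong Province. Pleuromutilin and tiamulin were run as reference drugs.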

Staphylococcus aureus [3] = experiment: Bactericidal activity against Staphylococcus aureus ATCC 29213 preincubated 16 to 20 hrs followed by subculturing and measured after over night; assay type: functional
In short: (§2)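 MBC by CLSI broth microdilution on the same strain panel: S. aureus ATCC 43300, ATCC 29213, clinical isolates AD3 and 144, E. coli ATCC 25922; ATCC 43300 served as QC strain.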

Staphylococcus aureus [4] = experiment: Antibacterial activity against methicillin-resistant Staphylococcus aureus ATCC 43300 assessed as post antibacterial effect at 2 time of MIC concentration preincubated for 2 hrs followed by compound washout further incubated with fresh medium and measured for 6 hrs; assay type: functional
Staphylococcus aureus [5] = experiment: Antibacterial activity against Staphylococcus aureus AD3 after 24 hrs by CLSI based broth micro dilution method; assay type: functional
In short: (§3)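 CLSI broth microdilution MIC against S. aureus ATCC 43300 (MRSA), ATCC 29213, clinical isolates AD3 and 144 (Guangdong Province), and E. coli ATCC 25922; ATCC 43300 served as QC strain, with the CLSI quality control range as reference.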

Staphylococcus aureus [6] = experiment: Bactericidal activity against Staphylococcus aureus 144 preincubated 16 to 20 hrs followed by subculturing and measured after over night; assay type: functional; in short: as §2
Staphylococcus aureus [7] = experiment: Antibacterial activity against methicillin-resistant Staphylococcus aureus ATCC 43300 assessed as post antibacterial effect at 4 time of MIC concentration preincubated for 2 hrs followed by compound washout further incubated with fresh medium and measured for 6 hrs; assay type: functional
Staphylococcus aureus [8] = experiment: Antibacterial activity against methicillin-resistant Staphylococcus aureus ATCC 43300 infected in ICR/Swiss mouse model of neutropenic thigh infection assessed as reduction in bacterial load at 20 mg/kg, iv and measured after 24 hrs; assay type: functional
In short: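 Mice made neutropenic by intraperitoneal cyclophosphamide; the negative control group received 0.9% saline intraperitoneally. Thigh muscle was inoculated with about 10^7 CFU/mL MRSA. Dose 20 mg/kg, with tiamulin as comparator and an untreated control. Read-out was thigh bacterial load (log10 CFU/g), n = 6/group.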

Staphylococcus aureus [9] = experiment: Antibacterial activity against methicillin-resistant Staphylococcus aureus ATCC 43300 infected in ICR/Swiss mouse systemic infection model assessed as survival rate at 30 mg/kg, ip after 7 days relative to control; assay type: functional; conditions: ATCC 43300, ip, 168 h, time 7 day
In short: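 MRSA systemic infection model in mice. Dose 30 mg/kg with tiamulin as comparator and an untreated infected control. Survival was recorded after 7 days of administration.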

Staphylococcus aureus [10] = experiment: Antibacterial activity against methicillin-resistant Staphylococcus aureus ATCC 43300 after 24 hrs by CLSI based broth micro dilution method; assay type: functional; in short: as §1
Staphylococcus aureus [11] = experiment: Antibacterial activity against Staphylococcus aureus 144 after 24 hrs by CLSI based broth micro dilution method; assay type: functional; in short: as §1
Staphylococcus aureus [12] = experiment: Bactericidal activity against Staphylococcus aureus AD3 preincubated 16 to 20 hrs followed by subculturing and measured after over night; assay type: functional; in short: as §2
[13] = Inhibition of CYP450 (unknown origin); assay type: ADME, Homo sapiens
Escherichia coli [14] = experiment: Antibacterial activity against Escherichia coli ATCC 25922 after 24 hrs by CLSI based broth micro dilution method; assay type: functional; in short: as §3
Staphylococcus aureus [15] = experiment: Bactericidal activity against methicillin-resistant Staphylococcus aureus ATCC 43300 assessed as reduction in bacterial growth at > 4 time of MIC concentration preincubated up to 24 hrs followed by subculturing and measured after 20 hrs by time-kill assay; assay type: functional; parameters: scale not given: the % may be the effect or the level left; conditions: time hrs <=44
Escherichia coli [16] = experiment: Bactericidal activity against Escherichia coli ATCC 25922 preincubated 16 to 20 hrs followed by subculturing and measured after over night; assay type: functional; in short: as §2
[17] = Ratio of MBC for bactericidal activity against methicillin-resistant Staphylococcus aureus ATCC 43300 to MIC for antibacterial activity against methicillin-resistant Staphylococcus aureus ATCC 4330; assay type: functional
Staphylococcus aureus [18] = experiment: Bactericidal activity against methicillin-resistant Staphylococcus aureus ATCC 43300 assessed as reduction in bacterial growth at MIC concentration preincubated up to 24 hrs followed by subculturing and measured after 20 hrs by time-kill assay; assay type: functional, organism-based; conditions: time hrs <=44
RAW264.7 = experiment: Cytotoxicity against mouse RAW264.7 cells assessed as reduction in cell viability at 8 ug/ml after 16 hrs by MTT assay; assay type: cell-based; conditions: raw264.7, 16 h, dose 8 µg/ml
In short: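 RAW 264.7 macrophage viability read by MTT assay after exposure at 8 μg/mL.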

Cytochrome P450 3A4 = Cytochrome P450 3A4 (Homo sapiens, UniProt P08684); experiment: Inhibition of CYP3A4 in human liver microsomes using testosterone as substrate preincubated for 5 mins followed by NADPH addition and measured after 5 mins by LC-MS/MS analysis; assay type: ADME
Sequence of Cytochrome P450 3A4 (P08684 whole entry): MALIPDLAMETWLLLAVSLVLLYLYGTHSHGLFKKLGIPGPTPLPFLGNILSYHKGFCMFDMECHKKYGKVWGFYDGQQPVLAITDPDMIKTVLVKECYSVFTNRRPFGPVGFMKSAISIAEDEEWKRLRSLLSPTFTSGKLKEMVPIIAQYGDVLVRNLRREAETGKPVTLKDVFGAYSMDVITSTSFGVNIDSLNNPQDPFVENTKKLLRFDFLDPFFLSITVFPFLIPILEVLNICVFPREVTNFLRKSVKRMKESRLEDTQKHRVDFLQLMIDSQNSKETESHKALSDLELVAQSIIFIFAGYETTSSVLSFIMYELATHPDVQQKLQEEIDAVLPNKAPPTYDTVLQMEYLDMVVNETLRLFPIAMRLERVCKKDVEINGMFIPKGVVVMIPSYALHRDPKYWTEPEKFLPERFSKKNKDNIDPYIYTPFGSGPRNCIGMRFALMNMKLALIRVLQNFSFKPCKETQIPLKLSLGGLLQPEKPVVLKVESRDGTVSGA

Structure (SMILES)	MBC (Staphylococcus aureus [1]) [mg/L]	MIC (Staphylococcus aureus [2]) [mg/L]	MBC (Staphylococcus aureus [3]) [mg/L]	PAE (Staphylococcus aureus [4]) [h]	MIC (Staphylococcus aureus [5]) [mg/L]	MBC (Staphylococcus aureus [6]) [mg/L]	PAE (Staphylococcus aureus [7]) [h]	Activity (Staphylococcus aureus [8]) [log10CFU/g]	survival at 30 mg/kg (Staphylococcus aureus [9]) [%]	MIC (Staphylococcus aureus [10]) [mg/L]	MIC (Staphylococcus aureus [11]) [mg/L]	MBC (Staphylococcus aureus [12]) [mg/L]	IC50 [13] [µM]	MIC (Escherichia coli [14]) [mg/L]	Activity (Staphylococcus aureus [15]) [%]	MBC (Escherichia coli [16]) [mg/L]	Ratio [17]	Activity (Staphylococcus aureus [18])	Activity (RAW264.7)	IC50 (Cytochrome P450 3A4) [µM]
C=C[C@]1(C)C[C@@H](OC(=O)CSCCN(CC)CC)[C@]2(C)[C@H](C)CC[C@]3(CCC(=O)[C@H]32)[C@@H](C)[C@@H]1O [TIAMULIN]	1 (≈ 2.03 µM)	0.5 (≈ 1.01 µM)	1 (≈ 2.03 µM)	1.65	1 (≈ 2.03 µM)	2 (≈ 4.05 µM)	2.04	0.77	20	0.5 (≈ 1.01 µM)	1 (≈ 2.03 µM)	2 (≈ 4.05 µM)								
CC[C@]1(C)C[C@@H](OC(=O)CSc2nnc(N)[nH]2)[C@]2(C)[C@H](C)CC[C@]3(CCC(=O)[C@H]32)[C@@H](C)[C@@H]1O [AZAMULIN]													0.12							
C=C[C@]1(C)C[C@@H](OC(=O)CSc2ccccc2NC(=O)Cn2cc(CN(CC)CC)nn2)[C@]2(C)[C@H](C)CC[C@]3(CCC(=O)[C@H]32)[C@@H](C)[C@@H]1O	0.5 (≈ 0.735 µM)	0.25 (≈ 0.368 µM)	0.25 (≈ 0.368 µM)	1.81	0.5 (≈ 0.735 µM)	0.5 (≈ 0.735 µM)	1.84			0.25 (≈ 0.368 µM)	0.5 (≈ 0.735 µM)	1 (≈ 1.47 µM)		> 32	99.9	> 32	1	Active		
C=C[C@]1(C)C[C@@H](OC(=O)CSc2ccccc2NC(=O)Cn2cc(CN(C)C)nn2)[C@]2(C)[C@H](C)CC[C@]3(CCC(=O)[C@H]32)[C@@H](C)[C@@H]1O	0.5 (≈ 0.767 µM)	0.25 (≈ 0.384 µM)	0.25 (≈ 0.384 µM)	2.03	0.25 (≈ 0.384 µM)	0.5 (≈ 0.767 µM)	2.74	1.71	50	0.25 (≈ 0.384 µM)	0.5 (≈ 0.767 µM)	0.5 (≈ 0.767 µM)		> 32	99.9	> 32	1	Active	Non-Toxic	6.15
